For orientation: IC50 means the midpoint of a concentration-inhibition curve. Higher therefore signals weaker potency.

The target in experiment [1] is Proto-oncogene tyrosine-protein kinase Src (Homo sapiens, UniProt P12931). As to the kind of experiment: Inhibitory activity against Src protein tyrosine kinase. A digest of the protocol: (§1)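 Enzymatic kinase inhibition run by previously reported methods. Each IC50 came from at least two separate tests with deviation under 20%, and the mean is reported.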
Proto-oncogene tyrosine-protein kinase Src, sequence (P12931 2-536 limits assumed): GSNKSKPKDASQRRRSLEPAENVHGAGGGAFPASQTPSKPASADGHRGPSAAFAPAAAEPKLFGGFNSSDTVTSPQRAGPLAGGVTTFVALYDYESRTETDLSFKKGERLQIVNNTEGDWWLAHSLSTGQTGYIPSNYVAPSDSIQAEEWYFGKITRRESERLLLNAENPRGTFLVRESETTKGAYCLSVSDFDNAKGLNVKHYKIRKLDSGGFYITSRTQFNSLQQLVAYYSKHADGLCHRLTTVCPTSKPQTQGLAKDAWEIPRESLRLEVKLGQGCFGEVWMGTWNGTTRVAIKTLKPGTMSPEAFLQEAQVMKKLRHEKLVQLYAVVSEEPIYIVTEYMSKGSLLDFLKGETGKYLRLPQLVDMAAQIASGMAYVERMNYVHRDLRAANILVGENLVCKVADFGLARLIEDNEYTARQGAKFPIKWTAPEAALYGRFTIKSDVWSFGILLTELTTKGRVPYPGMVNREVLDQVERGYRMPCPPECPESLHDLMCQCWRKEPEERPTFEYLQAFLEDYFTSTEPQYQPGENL
Experiment [2] concerns the target Tyrosine-protein kinase Fyn (Homo sapiens, UniProt P06241). Description: Inhibitory activity against Fyn tyrosine kinase.
Experiment [3] addresses Vascular endothelial growth factor receptor 2 (Homo sapiens, UniProt P35968). As to the kind of experiment: Inhibitory activity against Vascular endothelial growth factor receptor 2.
Experiment [4] addresses Fibroblast growth factor receptor 1 (Homo sapiens, UniProt P11362). As to the kind of experiment: Inhibitory activity against Fibroblast growth factor receptor 1.
In experiment [5] the target is Tyrosine-protein kinase Lck (Homo sapiens, UniProt P06239). As to the kind of experiment: Inhibitory activity against Lck tyrosine kinase.
Tyrosine-protein kinase Lck, sequence (P06239 whole entry): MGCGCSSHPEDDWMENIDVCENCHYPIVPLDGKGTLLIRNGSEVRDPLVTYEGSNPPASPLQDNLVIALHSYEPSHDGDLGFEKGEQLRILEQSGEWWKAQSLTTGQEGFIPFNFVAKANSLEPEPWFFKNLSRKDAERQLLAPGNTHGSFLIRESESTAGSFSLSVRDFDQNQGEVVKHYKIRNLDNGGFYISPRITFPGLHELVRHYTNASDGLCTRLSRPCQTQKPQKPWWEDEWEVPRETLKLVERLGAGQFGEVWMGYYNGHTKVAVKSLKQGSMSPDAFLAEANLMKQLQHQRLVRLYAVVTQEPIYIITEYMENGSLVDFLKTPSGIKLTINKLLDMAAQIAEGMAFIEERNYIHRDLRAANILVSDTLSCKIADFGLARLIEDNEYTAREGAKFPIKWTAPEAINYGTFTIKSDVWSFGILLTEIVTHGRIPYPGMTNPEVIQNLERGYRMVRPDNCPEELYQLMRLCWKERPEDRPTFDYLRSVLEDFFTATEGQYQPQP
For experiment [6], the target named is Platelet-derived growth factor receptor beta (Homo sapiens, UniProt P09619). Description: Inhibitory activity against PDGFRbeta tyrosine kinase. A digest of the protocol: as §1
Platelet-derived growth factor receptor beta, sequence (P09619 whole entry): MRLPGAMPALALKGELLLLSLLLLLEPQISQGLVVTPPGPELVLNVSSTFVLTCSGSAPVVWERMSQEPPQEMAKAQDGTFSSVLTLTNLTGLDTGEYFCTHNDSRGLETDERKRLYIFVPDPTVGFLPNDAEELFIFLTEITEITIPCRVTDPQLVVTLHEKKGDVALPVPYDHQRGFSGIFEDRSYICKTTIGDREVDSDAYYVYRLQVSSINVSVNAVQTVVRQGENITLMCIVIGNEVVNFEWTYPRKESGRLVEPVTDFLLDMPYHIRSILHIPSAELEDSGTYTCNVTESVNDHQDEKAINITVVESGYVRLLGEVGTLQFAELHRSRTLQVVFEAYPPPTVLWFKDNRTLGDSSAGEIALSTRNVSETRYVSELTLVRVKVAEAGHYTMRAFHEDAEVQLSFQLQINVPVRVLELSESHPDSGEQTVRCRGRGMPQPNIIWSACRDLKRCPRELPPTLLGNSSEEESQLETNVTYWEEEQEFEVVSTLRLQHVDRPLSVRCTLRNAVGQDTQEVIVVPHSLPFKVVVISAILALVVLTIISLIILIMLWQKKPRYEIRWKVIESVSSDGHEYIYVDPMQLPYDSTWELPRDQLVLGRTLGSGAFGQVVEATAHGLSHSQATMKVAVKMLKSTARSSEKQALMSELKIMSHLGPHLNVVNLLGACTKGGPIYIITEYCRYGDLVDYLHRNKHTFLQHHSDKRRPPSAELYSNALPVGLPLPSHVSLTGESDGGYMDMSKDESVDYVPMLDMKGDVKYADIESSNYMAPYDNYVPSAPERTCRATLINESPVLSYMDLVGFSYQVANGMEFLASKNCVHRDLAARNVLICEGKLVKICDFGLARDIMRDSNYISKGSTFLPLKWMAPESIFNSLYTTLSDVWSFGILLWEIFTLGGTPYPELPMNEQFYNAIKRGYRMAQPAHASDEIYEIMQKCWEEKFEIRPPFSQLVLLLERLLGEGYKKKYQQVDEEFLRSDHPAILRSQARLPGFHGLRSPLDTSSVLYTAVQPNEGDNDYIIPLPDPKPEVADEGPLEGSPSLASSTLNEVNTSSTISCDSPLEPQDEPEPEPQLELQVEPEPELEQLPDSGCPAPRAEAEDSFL

Structures are written as SMILES.

Vascular endothelial growth factor receptor 2, sequence (P35968 whole entry): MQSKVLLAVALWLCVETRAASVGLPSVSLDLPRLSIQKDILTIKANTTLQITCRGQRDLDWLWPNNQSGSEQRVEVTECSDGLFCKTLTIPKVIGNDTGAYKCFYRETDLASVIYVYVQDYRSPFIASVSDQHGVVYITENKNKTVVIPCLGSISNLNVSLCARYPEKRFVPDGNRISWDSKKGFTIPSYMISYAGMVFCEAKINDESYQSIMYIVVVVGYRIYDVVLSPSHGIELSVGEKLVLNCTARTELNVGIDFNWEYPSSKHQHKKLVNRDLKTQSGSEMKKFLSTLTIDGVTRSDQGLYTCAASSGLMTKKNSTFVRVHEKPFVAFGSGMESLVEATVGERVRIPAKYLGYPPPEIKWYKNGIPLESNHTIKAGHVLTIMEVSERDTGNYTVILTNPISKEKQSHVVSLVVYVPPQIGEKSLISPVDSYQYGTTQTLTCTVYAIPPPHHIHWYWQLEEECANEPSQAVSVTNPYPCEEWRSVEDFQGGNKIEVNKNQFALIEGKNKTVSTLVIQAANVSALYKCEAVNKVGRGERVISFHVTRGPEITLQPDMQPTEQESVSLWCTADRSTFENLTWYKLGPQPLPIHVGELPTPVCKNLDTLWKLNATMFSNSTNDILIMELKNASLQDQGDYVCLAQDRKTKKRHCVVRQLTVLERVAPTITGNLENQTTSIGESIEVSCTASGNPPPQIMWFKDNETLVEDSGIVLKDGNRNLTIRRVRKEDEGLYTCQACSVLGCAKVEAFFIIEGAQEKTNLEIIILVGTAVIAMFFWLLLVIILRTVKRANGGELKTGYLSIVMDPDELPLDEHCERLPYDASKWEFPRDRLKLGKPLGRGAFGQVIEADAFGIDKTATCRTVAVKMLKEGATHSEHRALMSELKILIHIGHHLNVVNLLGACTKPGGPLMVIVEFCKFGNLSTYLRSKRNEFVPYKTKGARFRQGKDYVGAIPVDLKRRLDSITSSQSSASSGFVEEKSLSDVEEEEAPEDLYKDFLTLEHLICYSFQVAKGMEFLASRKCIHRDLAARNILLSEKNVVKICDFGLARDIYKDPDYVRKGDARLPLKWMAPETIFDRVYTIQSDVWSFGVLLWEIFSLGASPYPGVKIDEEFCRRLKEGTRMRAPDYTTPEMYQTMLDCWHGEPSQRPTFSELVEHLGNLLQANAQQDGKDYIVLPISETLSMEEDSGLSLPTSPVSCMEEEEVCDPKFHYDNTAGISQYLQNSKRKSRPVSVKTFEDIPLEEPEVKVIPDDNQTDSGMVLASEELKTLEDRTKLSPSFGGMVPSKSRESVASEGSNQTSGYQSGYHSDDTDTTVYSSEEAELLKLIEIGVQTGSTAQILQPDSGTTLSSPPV
Fibroblast growth factor receptor 1, sequence (P11362 whole entry): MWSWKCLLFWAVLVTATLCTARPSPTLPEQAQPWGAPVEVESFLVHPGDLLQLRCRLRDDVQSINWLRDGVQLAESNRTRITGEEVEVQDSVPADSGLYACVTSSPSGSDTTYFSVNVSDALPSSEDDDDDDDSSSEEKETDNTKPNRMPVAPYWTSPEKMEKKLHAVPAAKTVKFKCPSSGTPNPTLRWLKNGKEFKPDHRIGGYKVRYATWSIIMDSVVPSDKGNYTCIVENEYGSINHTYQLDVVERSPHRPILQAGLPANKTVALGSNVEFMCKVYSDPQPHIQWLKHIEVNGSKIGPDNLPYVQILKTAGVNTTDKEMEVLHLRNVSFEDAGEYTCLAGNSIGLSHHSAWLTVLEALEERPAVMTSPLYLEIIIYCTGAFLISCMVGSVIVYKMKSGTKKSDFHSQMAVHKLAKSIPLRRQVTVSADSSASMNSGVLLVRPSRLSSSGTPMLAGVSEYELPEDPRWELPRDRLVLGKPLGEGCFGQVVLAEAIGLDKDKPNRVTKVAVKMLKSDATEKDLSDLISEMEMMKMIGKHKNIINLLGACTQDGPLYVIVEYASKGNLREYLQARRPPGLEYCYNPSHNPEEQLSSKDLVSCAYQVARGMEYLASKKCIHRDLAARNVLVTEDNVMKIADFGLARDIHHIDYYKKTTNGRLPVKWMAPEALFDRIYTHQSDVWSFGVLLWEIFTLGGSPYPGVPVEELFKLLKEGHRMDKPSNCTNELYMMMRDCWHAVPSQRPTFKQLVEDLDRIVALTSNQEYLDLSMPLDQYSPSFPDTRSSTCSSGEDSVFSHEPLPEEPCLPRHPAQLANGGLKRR
Tyrosine-protein kinase Fyn, sequence (P06241 whole entry): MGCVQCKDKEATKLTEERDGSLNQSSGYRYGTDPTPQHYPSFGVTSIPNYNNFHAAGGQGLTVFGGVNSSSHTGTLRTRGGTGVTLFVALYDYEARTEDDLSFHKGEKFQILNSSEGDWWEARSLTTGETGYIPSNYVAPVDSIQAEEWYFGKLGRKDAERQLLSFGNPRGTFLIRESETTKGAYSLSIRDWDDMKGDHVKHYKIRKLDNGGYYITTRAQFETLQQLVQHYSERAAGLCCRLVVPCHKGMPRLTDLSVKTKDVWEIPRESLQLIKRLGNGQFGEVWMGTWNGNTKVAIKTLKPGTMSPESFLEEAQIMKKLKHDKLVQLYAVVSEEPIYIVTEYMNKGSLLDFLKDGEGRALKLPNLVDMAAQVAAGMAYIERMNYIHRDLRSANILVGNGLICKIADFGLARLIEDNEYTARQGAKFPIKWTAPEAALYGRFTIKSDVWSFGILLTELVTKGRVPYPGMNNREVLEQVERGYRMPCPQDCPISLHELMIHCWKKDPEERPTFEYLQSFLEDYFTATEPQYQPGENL

`CCS(=O)(=O)c1ccc2c(c1)/C(=C/c1[nH]c3c(c1CCC(=O)N1CCN(C)CC1)CCCC3)C(=O)N2`: the IC50 in experiment [1] turned out to be 500 nM.

Take `CNS(=O)(=O)c1ccc2c(c1)/C(=C/c1[nH]c3c(c1CN1CCOCC1)CCCC3)C(=O)N2`: the IC50 in experiment [1] is 10 nM; in experiment [2], 400 nM; in experiment [3], 60 nM; in experiment [4] it was 200 nM; in experiment [5], 80 nM.

With `CNS(=O)(=O)c1ccc2c(c1)/C(=C/c1[nH]c3c(c1CCCN1CCC(O)CC1)CCCC3)C(=O)N2`, the IC50 in experiment [6] is 4700 nM; in experiment [1] it was 50 nM; in experiment [2], 200 nM; in experiment [3], 7100 nM; in experiment [4], 3400 nM; in experiment [5] it was 300 nM.

Consider `CN(C)CCCc1c(/C=C2\C(=O)Nc3ccc(S(=O)(=O)NCCO)cc32)[nH]c2c1CCCC2`, for which half-maximal inhibition in experiment [1] (IC50) required 240 nM.

As for `COc1ccc2c(c1)/C(=C/c1[nH]c3c(c1CCCN(C)C)CCCC3)C(=O)N2`, the IC50 in experiment [1] amounted to 1000 nM. Compared with the last compound, the IC50 is about 4.2-fold higher.

In the case of `CNS(=O)(=O)c1ccc2c(c1)/C(=C/c1[nH]c3c(c1CCC(N)=O)CCCC3)C(=O)N2`, the IC50 is 6600 nM in experiment [6]; 30 nM in experiment [1]; 50 nM in experiment [2]; 500 nM in experiment [3]; 70 nM in experiment [4]; 100 nM in experiment [5].

On to `CCS(=O)(=O)c1ccc2c(c1)/C(=C/c1[nH]c3c(c1CCCN1CCN(C)CC1)CCCC3)C(=O)N2`, for which the IC50 was found to be 11000 nM in experiment [6]; 210 nM in experiment [1]; 1200 nM in experiment [2]; 2600 nM in experiment [3]; 600 nM in experiment [5].

On to `CNS(=O)(=O)c1ccc2c(c1)/C(=C/c1[nH]c3c(c1CCCN1CCN(C)CC1)CCCC3)C(=O)N2`, for which the concentration for half-maximal inhibition (IC50) in experiment [6] was found to be 10000 nM; in experiment [1], 70 nM; in experiment [2] it was 800 nM; in experiment [3] it was 300 nM; in experiment [4], 1200 nM; in experiment [5] it was 700 nM.

In experiment [1], `CN(C)CCCc1c(/C=C2\C(=O)Nc3ccc(S(=O)(=O)Nc4ccccc4Cl)cc32)[nH]c2c1CCCC2` had an IC50 of 300 nM. In other words, the sub-micromolar range.

For the compound `CCS(=O)(=O)c1ccc2c(c1)/C(=C/c1[nH]c3c(c1CCCN1CCN(CC(=O)O)CC1)CCCC3)C(=O)N2`, the IC50 in experiment [6] was 13000 nM; in experiment [1], 70 nM; in experiment [2], 400 nM; in experiment [3], 800 nM; in experiment [4], 400 nM; in experiment [5], 400 nM.

In experiment [1], `CNS(=O)(=O)c1ccc2c(c1)/C(=C/c1cc3c([nH]1)CCCC3)C(=O)N2` gave an IC50 of 2100 nM.

With `CNS(=O)(=O)c1ccc2c(c1)/C(=C/c1[nH]c3c(c1CCCN1CCN(CCO)CC1)CCCC3)C(=O)N2`, the IC50 in experiment [6] was found to be 5600 nM; in experiment [1], 30 nM; in experiment [2], 100 nM; in experiment [3], 400 nM; in experiment [4], 600 nM; in experiment [5], 400 nM.

On to `CNS(=O)(=O)c1ccc2c(c1)/C(=C/c1[nH]c3c(c1CCCN(C)C)CCCC3)C(=O)N2`, for which the IC50 in experiment [6] came out at 3300 nM; in experiment [1] it was 100 nM; in experiment [2], 60 nM; in experiment [3], 1100 nM; in experiment [4] it was 700 nM; in experiment [5] it was 1600 nM.

`CN(C)CCCc1c(/C=C2\C(=O)Nc3ccc(C(=O)O)cc32)[nH]c2c1CCCC2` gave an IC50 in experiment [1] of 700 nM. This counts as sub-micromolar.

Turning to `CCS(=O)(=O)c1ccc2c(c1)/C(=C/c1[nH]c3c(c1CCCN1CCC(O)CC1)CCCC3)C(=O)N2`, the IC50 in experiment [6] was found to be 2300 nM; in experiment [1], 70 nM; in experiment [2] it was 600 nM; in experiment [5] it was 700 nM.

With `CNS(=O)(=O)c1ccc2c(c1)/C(=C/c1[nH]c3c(c1CCCN1CCNCC1)CCCC3)C(=O)N2`, the midpoint of inhibition in experiment [1], the IC50, lay at 200 nM.

`CCS(=O)(=O)c1ccc2c(c1)/C(=C/c1[nH]c3c(c1CCCN(C)C)CCCC3)C(=O)N2`: the IC50 was 2500 nM in experiment [6]; 60 nM in experiment [1]; 300 nM in experiment [2]; 2700 nM in experiment [3]; 400 nM in experiment [4]; 200 nM in experiment [5].

The compound `CN(C)CCCc1c(/C=C2\C(=O)Nc3ccc(S(C)(=O)=O)cc32)[nH]c2c1CCCC2` gave an IC50 in experiment [1] of 300 nM.

In turn, `CNS(=O)(=O)c1ccc2c(c1)/C(=C/c1[nH]c3c(c1CCC(=O)N1CCN(C)CC1)CCCC3)C(=O)N2` yielded an IC50 in experiment [1] of 300 nM. This counts as sub-micromolar.

With `CCS(=O)(=O)c1ccc2c(c1)/C(=C/c1[nH]c3c(c1CCCN1CCN(CCO)CC1)CCCC3)C(=O)N2`, the IC50 amounted to 9000 nM in experiment [6]; 70 nM in experiment [1]; 400 nM in experiment [2]; 400 nM in experiment [3]; 1100 nM in experiment [4]; 500 nM in experiment [5].

`CCOC(=O)CN1CCN(CCCc2c(/C=C3\C(=O)Nc4ccc(S(=O)(=O)NC)cc43)[nH]c3c2CCCC3)CC1`: the IC50 in experiment [6] was > 20000 nM; in experiment [1], 70 nM; in experiment [2], 500 nM; in experiment [3], 500 nM; in experiment [4], 80 nM; in experiment [5], 600 nM.

Regarding `CCS(=O)(=O)c1ccc2c(c1)/C(=C/c1[nH]c3c(c1CCC(=O)O)CCCC3)C(=O)N2`, in experiment [1], the IC50 was determined as 400 nM. That is a sub-micromolar value.

For `CNS(=O)(=O)c1ccc2c(c1)/C(=C/c1[nH]c3c(c1CCCN1CCN(C(C)=O)CC1)CCCC3)C(=O)N2`, the IC50 in experiment [1] amounted to 300 nM. The IC50 values of the last two compounds are within 1.5-fold of each other.

In experiment [1], `CN(C)CCCc1c(/C=C2\C(=O)Nc3ccc(S(=O)(=O)NCc4ccc(F)cc4)cc32)[nH]c2c1CCCC2` displayed a concentration for half-maximal inhibition (IC50) of 1200 nM.

In turn, `CN(C)CCCc1c(/C=C2\C(=O)Nc3ccc(F)cc32)[nH]c2c1CCCC2` gave a half-maximal inhibitory concentration (IC50) in experiment [1] of 500 nM.

Regarding `CNS(=O)(=O)c1ccc2c(c1)/C(=C/c1[nH]c3c(c1CCCN1CCOCC1)CCCC3)C(=O)N2`, the IC50 came out at 18000 nM in experiment [6], 60 nM in experiment [1], 2300 nM in experiment [3] and 1700 nM in experiment [4].

In turn, `CC(C)NS(=O)(=O)c1ccc2c(c1)/C(=C/c1[nH]c3c(c1CCCN(C)C)CCCC3)C(=O)N2` registered an IC50 in experiment [1] of 230 nM.

`CCS(=O)(=O)c1ccc2c(c1)/C(=C/c1[nH]c3c(c1CCCN1CCN(C(C)=O)CC1)CCCC3)C(=O)N2`: 400 nM corresponded to half-maximal inhibition in experiment [1] (IC50).

In experiment [1], `CC(C)S(=O)(=O)c1ccc2c(c1)/C(=C/c1[nH]c3c(c1CCCN(C)C)CCCC3)C(=O)N2` gave an IC50 of 230 nM.

With `CCS(=O)(=O)c1ccc2c(c1)/C(=C/c1[nH]c3c(c1CCC(N)=O)CCCC3)C(=O)N2`, the IC50 in experiment [6] amounted to 5100 nM; in experiment [1] it was 40 nM; in experiment [2] it was 200 nM; in experiment [3], 300 nM; in experiment [4] it was 80 nM.

Regarding `CCS(=O)(=O)c1ccc2c(c1)/C(=C/c1cc3c([nH]1)CCCC3)C(=O)N2`, in experiment [1], it took 700 nM to reach half-maximal inhibition (IC50).

`CN(C)CCCc1c(/C=C2\C(=O)Nc3ccc(S(=O)(=O)N(C)C)cc32)[nH]c2c1CCCC2` came in with an IC50 in experiment [1] of 2600 nM. This IC50 is about 3.7-fold higher than that of the compound before.

Regarding `CNS(=O)(=O)c1ccc2c(c1)/C(=C/c1[nH]c3ccccc3c1CCCN(C)C)C(=O)N2`, the half-maximal inhibitory concentration (IC50) in experiment [1] was 200 nM. This IC50 lies about 13-fold lower than the previous one.

As to `CN(C)CCCc1c(/C=C2\C(=O)Nc3ccc(-c4ccccc4)cc32)[nH]c2c1CCCC2`, the IC50 in experiment [1] amounted to 2300 nM.

Turning to `CNS(=O)(=O)c1ccc2c(c1)/C(=C/c1[nH]c3c(c1CCCN1CCN(CC(=O)O)CC1)CCCC3)C(=O)N2`, the IC50 worked out at 8000 nM in experiment [6]; 20 nM in experiment [1]; 400 nM in experiment [2]; 400 nM in experiment [3]; 200 nM in experiment [4]; 100 nM in experiment [5].

For `CCC(=O)N1CCN(CCCc2c(/C=C3\C(=O)Nc4ccc(S(=O)(=O)CC)cc43)[nH]c3c2CCCC3)CC1`, the IC50 in experiment [1] came to 800 nM.

The compound `CCOC(=O)N1CCN(CCCc2c(/C=C3\C(=O)Nc4ccc(S(=O)(=O)NC)cc43)[nH]c3c2CCCC3)CC1` showed an IC50 in experiment [1] of 300 nM.

In experiment [1], `CN(C)CCCc1c(/C=C2\C(=O)Nc3ccc(S(N)(=O)=O)cc32)[nH]c2c1CCCC2` returned an IC50 of 600 nM.

Turning to `CCS(=O)(=O)c1ccc2c(c1)/C(=C/c1[nH]c3c(c1CN1CCOCC1)CCCC3)C(=O)N2`, the IC50 is 70 nM in experiment [1]; 1400 nM in experiment [2]; 100 nM in experiment [3]; 400 nM in experiment [4]; 800 nM in experiment [5].

`CNS(=O)(=O)c1ccc2c(c1)/C(=C/c1[nH]c3c(c1CCCN1CCN(C(=O)CO)CC1)CCCC3)C(=O)N2`: in experiment [1], the IC50 came to 400 nM.

As for `CCS(=O)(=O)c1ccc2c(c1)/C(=C/c1[nH]c3c(c1CCCN1CCOCC1)CCCC3)C(=O)N2`, the IC50 in experiment [1] was determined as 150 nM.

Regarding `CCS(=O)(=O)Cc1ccc2c(c1)/C(=C/c1[nH]c3c(c1CCCN(C)C)CCCC3)C(=O)N2`, the 50% inhibitory concentration (IC50) in experiment [1] was determined as 10000 nM.

Compound `CN(C)CCCc1c(/C=C2\C(=O)Nc3ccccc32)[nH]c2c1CCCC2` yielded an IC50 in experiment [1] of 3300 nM.

`CNS(=O)(=O)c1ccc2c(c1)/C(=C/c1[nH]c(C)c(C)c1CCCN(C)C)C(=O)N2` yielded an IC50 in experiment [1] of 1000 nM.

For the compound `CCS(=O)(=O)c1ccc2c(c1)/C(=C/c1[nH]c3c(c1CCCN1CCN(C(=O)CO)CC1)CCCC3)C(=O)N2`, the IC50 in experiment [1] was 220 nM.
